Assay outcomes: PubChem BioAssay, several laboratories
DNMT1 block = human DNMT1 methyltransferase inhibitors, primary screen, biochemical, molecular beacon, fluorescence, HinP1I cleavage, uHTS | DNA (cytosine-5)-methyltransferase 1 (Homo sapiens), P26358 | inhibition (reported as % activation of signal), % at 10 µM | 360,000 compounds, 0.83% hits; in the data active = inhibition above about 50%
STEP block = STEP phosphatase inhibitors, primary screen, biochemical, fluorescence intensity, uHTS; Tyrosine-protein phosphatase non-receptor type 5 (Homo sapiens), P54829; recombinant STEP, OMFP fluorogenic substrate; inhibition, % at 20 µM; 360,000 compounds, 0.25% hits;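 active = inhibition at 20 µM, scaled per plate between control wells, above about 37%, limit read from the data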;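 also: 0% = DMSO with enzyme and substrate and 100% = substrate only without enzyme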
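medium = Bis-Tris buffer pH 6.0, 2.5 mM DTT, 0.005% Tween 20 | test system = STEP (striatal-enriched tyrosine phosphatase) enzyme, cell-free | measure = normalized % inhibition | compound dosing = 20 µM, 1% DMSO | also added = 25 µM OMFP | schedule = reaction 20 min, ambient temperature | measured by = fluorescence read at 480 nm ex / 540 nm em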
SUMO1 PPI mod = modulators of SUMO1 protein-protein interactions, primary screen, biochemical, uHTS | Small ubiquitin-related modifier 1 (Homo sapiens), P63165 | SUMO1 binding to a labelled peptide, TR-FRET, 1 h | inhibition, % at 20 µM | 360,000 compounds, 0.33% hits; in the data active = inhibition above about 37%
Target sequence (P63165 whole entry, looked up): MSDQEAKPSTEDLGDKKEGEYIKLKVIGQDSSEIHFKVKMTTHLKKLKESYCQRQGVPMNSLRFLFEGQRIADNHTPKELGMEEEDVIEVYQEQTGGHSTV
Scp-1 inhibitor = Scp-1 phosphatase inhibitors, primary screen, biochemical, colorimetric, uHTS; Recombinant Scp1, phosphopeptide, malachite green phosphate absorbance; Carboxy-terminal domain RNA polymerase II polypeptide A small phosphatase 1 (Homo …; inhibition, % at 20 µM; 340,000 compounds, 0.88% hits;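 active = inhibition above about 50% at 20 µM, limit read from the data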;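 also: plate controls were DMSO wells with enzyme for no effect and wells lacking enzyme for full effect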
Target sequence (Q9GZU7 76-261 limits assumed): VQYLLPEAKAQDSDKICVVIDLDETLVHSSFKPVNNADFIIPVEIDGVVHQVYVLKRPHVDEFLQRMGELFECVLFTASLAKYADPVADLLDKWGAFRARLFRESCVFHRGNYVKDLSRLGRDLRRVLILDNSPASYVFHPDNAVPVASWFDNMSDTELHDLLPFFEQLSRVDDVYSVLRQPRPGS
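Test system: SCP-1 phosphatase catalytic domain, residues 76-261; measured by: colorimetric phosphate reagent with accelerator and stabiliser, absorbance at 630 nm; timing: enzyme reaction 45 min at room temperature, colour 5 min, stabilisation 30 min; also added: Phosphorylated 17-residue peptide substrate; compound dosing: one concentration, 20 µM, with 1.0% DMSO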
LMPTP block = LMPTP phosphatase inhibitors, primary screen, biochemical, fluorescence intensity, uHTS; AID 651560, 2012; recombinant LMPTP-A, OMFP fluorogenic substrate; Low molecular weight phosphotyrosine protein phosphatase (Homo sapiens), P24666; 360,000 compounds, 0.22% hits; inhibition, % at 20 µM;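 active = compounds that cut the enzyme signal by at least half of the control window in the single-dose screen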;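 also: plate controls were DMSO wells with enzyme plus substrate for no effect and substrate without enzyme for full effect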
Target sequence (P24666 whole entry, looked up): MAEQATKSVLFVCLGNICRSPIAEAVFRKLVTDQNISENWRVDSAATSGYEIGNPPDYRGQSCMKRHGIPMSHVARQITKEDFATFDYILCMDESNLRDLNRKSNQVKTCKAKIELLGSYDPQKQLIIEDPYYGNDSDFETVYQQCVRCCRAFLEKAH
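Assay system: LMPTP-A, protein tyrosine phosphatase of low molecular weight / Medium: pH 6.0 Bis-Tris buffer with DTT and Triton X-100 / Schedule: 50 min enzyme reaction at room temperature, protected from light / Measured by: endpoint fluorescence intensity from OMFP dephosphorylation / Read-out basis: % inhibition relative to no-enzyme and uninhibited control wells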
GRK2 aptamer HTS = compounds blocking aptamer binding on GRK2 – biochemical, human GRK2, bead flow cytometry, HTS, primary screen; Beta-adrenergic receptor kinase 1 (Homo sapiens), P25098; FAM-aptamer displacement from GRK2; inhibition of aptamer binding, % at 10 µM; 330,000 compounds, 0.59% hits; AID 488847, 2010;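 active = inhibition of aptamer binding above 40%, roughly 3 SD of noise, on plates passing a quality check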;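 also: median bead fluorescence of bound FAM aptamer so fluorescent compounds give negative values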
Scp1 confirm = Scp-1 phosphatase inhibitors, retest, confirmation, biochemical, colorimetric, single concentration. AID 540281, 2011. recombinant SCP-1 catalytic domain, phosphate release, malachite green absorbance. 2,500 compounds, 61% hits. inhibition, % at 20 µM. shares compounds with Scp-1 inhibitor;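 also: plate controls were DMSO with enzyme for no effect and buffer wells lacking enzyme for full effect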
Scp-1 MG ctr = colorimetric readout interference by compounds, confirmation, artefact control for Scp-1 inhibitor project, biochemical, single concentration; shares compounds with Scp-1 inhibitor; Colorimetric interference counterscreen, malachite green absorbance 630 nm; apparent inhibition (interference), % at 20 µM; 2,500 tested, under 10 active; AID 540313, 2011;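 also: compounds added after enzyme reaction finished so only phosphate colour detection is probed; plate controls were DMSO wells with completed Scp-1 reaction for no effect and substrate wells lacking enzyme for full effect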
Scp-1 Tm shift = Scp-1 binding by thermal shift, confirmation, orthogonal assay for Scp-1 inhibitor project, biophysical, differential scanning fluorimetry. shares compounds with Scp-1 inhibitor. Recombinant SCP1, Sypro Orange thermal shift Tm. thermal shift relative to vanadate control, % at 40 µM. 1,500 compounds, 25% hits;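 active = substances whose mean melting-temperature shift, as a percentage of the reference inhibitor's shift, reaches about 5.3%, limit read from the data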;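 also: 0% = Tm of DMSO wells and 100% = Tm with sodium orthovanadate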
DNMT1 inh conf = DNMT1 methyltransferase inhibitor retest, confirmation, biochemical, molecular beacon, fluorescence, single concentration | 2,300 compounds, 8% hits | AID 602385, 2012 | DNMT1 molecular beacon HinP1I cleavage | inhibition, % at 10 µM | shares compounds with DNMT1 block;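 active = average inhibition of at least 30% in the single-concentration confirmation test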
Beacon interf = counter-screen for DNMT1 inhibitors: spectral interference; AID 602387; activation (fluorescence interference), % at 10 µM; shares compounds with DNMT1 block; DNMT1 molecular beacon spectral interference counterscreen, fluorescence 485/520; 2,300 compounds, 1% hits;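 active = activation of at least 30% at 10 µM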;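 also: DNMT1 catalytic domain with a HinP1I cleavage step and a FAM/dabcyl DNA beacon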
STEP conf = STEP phosphatase inhibitor hit confirmation, biochemical, fluorescence intensity, single concentration | shares compounds with STEP block | recombinant STEP, OMFP fluorogenic substrate | inhibition, % at 20 µM | 520 compounds, 32% hits | AID 623866, 2012; call rule not given here;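 also: 0% = enzyme with substrate plus DMSO and 100% = substrate without enzyme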
Starred values were filed as active, the others as inactive; . = not tested or not shown. The list is not random: actives were taken first. Their share in the collection is about 2.1%.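 The calls were made as follows, unless noted: active = inhibition of at least 30% at 20 µM; inactive = the rest.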

SMILES	DNMT1 block	STEP block	SUMO1 PPI mod	Scp-1 inhibitor	LMPTP block	GRK2 aptamer HTS	Scp1 confirm	Scp-1 MG ctr	Scp-1 Tm shift	DNMT1 inh conf	Beacon interf	STEP conf
O=C(O)c1ccc(Nc2nc(-c3ccc([N+](=O)[O-])cc3)nc3ccccc23)cc1	-3.5	88.8*	-3.5	81.6*	62.7*	0.0	56.8*	-9.8	9.2*	.	.	14.8
COc1ccc(Nc2nc(NC(C)C)nc3ccsc23)cc1OC	-2.7	4.5	7.4	.	48.0	.	.	.	.	.	.	.
O=C(NCc1ccco1)C1Cc2ccccc2CN1S(=O)(=O)c1ccccc1F (stereo not drawn)	71.0*	-0.5	13.2	70.0*	1.9	0.0	77.3*	-4.6	7.5*	6.1	3.9	.
CCN1C(=O)/C(=C\c2ccc(-c3cccc(C(=O)OC)c3)o2)SC1=Nc1ccc(C(=O)O)cc1	.	.	.	.	.	2.0	.	.	.	.	.	.
C=CC1=C(C(=O)O)N2C(=O)C(NC(=O)Cc3ccccc3)C2SC1 (stereo not drawn)	89.9*	87.9*	84.7*	96.2*	72.9*	11.0	78.2*	-6.8	1.2	5.4	4.1	35.8*
O=C(N/N=C/c1ccc(Cl)c([N+](=O)[O-])c1)c1ccc2c(c1)OCCO2	80.4*	94.3*	79.8*	104.8*	88.9*	.	78.0*	-13.6	-12.5	8.6	-1.8	46.4*
CCCCN(C(=O)c1cccc(S(=O)(=O)N2CCCC2)c1)c1c(N)n(CCC)c(=O)[nH]c1=O	5.7	-1.5	-0.2	5.8	-0.7	0.0	.	.	.	.	.	.
O=C(N/N=C/c1ccccc1Cl)c1nc2ccc([N+](=O)[O-])cc2c(=O)[nH]1	0.2	54.0*	3.3	70.2*	39.7	0.0	31.7*	-18.4	7.5*	.	.	7.6
O=C1NC(=Nc2cccnc2)S/C1=C/c1ccc(F)cc1	2.3	61.2*	-5.3	87.4*	14.4	0.0	50.4*	-9.3	-32.1	.	.	-1.9
Cc1c(C)c2ccc(OCC(=O)Nc3ccccn3)c(C)c2oc1=O	1.3	-3.3	-9.9	-2.4	-1.0	1.0	.	.	.	.	.	.
O=C1NN(c2cccc(Br)c2)C(=O)/C1=C\c1ccc(N2CCOCC2)cc1	65.2*	82.5*	33.3	51.6*	66.2*	13.0	48.5*	2.0	3.9	-0.1	1.7	72.5*
CC(C)C(=O)N[C@H]1CCC2C3CC=C4C[C@@H](O)CC[C@]4(C)C3CC[C@@]21C (stereo partly drawn)	-2.8	1.0	7.1	-5.0	-1.2	0.0	.	.	.	.	.	.
